Measured values from PubChem BioAssay AID809 (SRMLSC, 2007).
Calls of active or inactive are those of the source.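 Rule for the calls: active = EC50 for reversing nicotinamide-shortened yeast lifespan at or below a set limit; inactive = EC50 above that limit.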

test system: S. cerevisiae DeaD BB579, nicotinamide rescue growth, OD615 48 h; experiment: BB579 yeast growth restoration under nicotinamide – S. cerevisiae, yeast lifespan extension project, dose response (AID 809)
In short: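 System – S. cerevisiae DeaD strain BB579 · Buffer or medium – CSMM-D glucose restrictive medium · Times – culture pre-incubation 4 h, then compound exposure 48 h, both 30 °C · Signal – OD615 absorbance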

SMILES | EC50
CCn1c(=O)c2ccccc2n2c(SCC(=O)N3CCCc4ccccc43)nnc12 | > 10 µM (inactive)
CCN(CC)Cc1c(O)c(Cl)cc2c(C)c(C)c(=O)oc12 | > 10 µM (inactive)
CN1C/C(=C/c2cccnc2)C(=O)/C(=C/c2cccnc2)C1 | > 10 µM (inactive)
COC(=O)c1cc(=O)n(-c2ccccc2)c(=Nc2ccccc2)s1 | > 10 µM (inactive)
Cc1ccc(C(=O)NNC(=S)NC(=O)c2ccc(Cl)cc2)cc1 | 6.78 µM
O=C(c1ccccc1)C(CN1CCCC1)c1ccccc1 (stereo not given) | 9.14 µM
CN(Cc1c(O)ccc2c1oc(=O)c1ccccc12)C1CCCCC1 | > 10 µM (inactive)
CC(=O)c1c(C)[nH]c(C(=O)OC2CCCCC2=O)c1C (stereo not given) | > 10 µM (inactive)
c1ccc(-c2cc(N3CCOCC3)nc3ccccc23)cc1 | > 10 µM (inactive)
O=C(Oc1cc(=O)n2ccccc2n1)c1ccccc1 | 7.19 µM
O=C(COc1ccc([N+](=O)[O-])cc1)N(Cc1ccccc1)Cc1ccccc1 | > 10 µM (inactive)
CCOc1ccc(NCc2nc3ccccc3n2CCOc2ccccc2)cc1 | 3.28 µM
CC(=O)Oc1ccc(N(C(C)=O)S(=O)(=O)c2ccc(C)c([N+](=O)[O-])c2)cc1 | > 10 µM (inactive)
CCOC(=O)CSC1=NC(=O)/C(=C/c2ccc(OC)cc2)S1 | 6.43 µM
COc1cc(OC)cc(-c2nc3ccccc3c(=O)n2OC(=O)c2ccc(Br)cc2)c1 | 6.14 µM
CCc1ccc(CC2S/C(=C(\C#N)C(C)=O)NC2=O)cc1 (stereo not given) | > 10 µM (inactive)
CCOC(=O)CC1=NN(c2ccccc2)C(=O)/C1=C\c1ccc(OC)cc1OC | 8.5 µM
O=C(c1ccccc1)c1nc2ccccc2[nH]c1=O | > 10 µM (inactive)
O=C(CCN1CCCCCC1)Nc1ccc(F)cc1 | > 10 µM (inactive)
CCCC(=Nc1ccccc1OC)C1=C(O)CC(c2ccccc2)CC1=O (stereo not given) | 3.21 µM
CCC(=O)Nc1ccccc1Sc1ncnc2scc(-c3ccccc3)c12 | > 10 µM (inactive)
Cc1ccc2[nH]c(=O)c(CN(CCO)Cc3nnnn3CCc3ccccc3)cc2c1 | > 10 µM (inactive)
Cc1cc2c(c(=O)n1CCc1ccccc1)C(c1ccco1)C(C#N)=C(N)O2 (stereo not given) | > 10 µM (inactive)
Cc1ccc(S(=O)(=O)N[C@@H](Cc2ccccc2)C(=O)CCl)cc1 | 5.97 µM
Nc1sc(-c2ccccc2)cc1C(=O)O | > 10 µM (inactive)
COc1cnc(-c2ccccn2)nc1Sc1cccc(Cl)c1 | 4.44 µM
O=C(NC(=S)NNS(=O)(=O)c1ccccc1)c1ccc([N+](=O)[O-])cc1 | > 10 µM (inactive)

SMILES | EC50
C=CCN(CC=C)S(=O)(=O)c1ccc2nc(NC(=O)C(C)C)sc2c1 | > 10 µM (inactive)
CCCCCCCC(=O)N/N=C(/C)c1c(O)cc(C)oc1=O | > 10 µM (inactive)
CC1CC(C)CN(S(=O)(=O)c2cccc(C(=O)N3C(=O)c4cccc(N)c4C3=O)c2)C1 (stereo not given) | 4.71 µM
CS(=O)(=O)c1nc(-c2ccco2)cc(C(F)(F)F)n1 | 4.01 µM
COc1ccc(C(CNC(=O)c2cccc(Br)c2)N2CCCC2)cc1 (stereo not given) | > 10 µM (inactive)
Oc1ccc(Br)cc1C=Nc1ccc2[nH]ncc2c1 | > 10 µM (inactive)
CCOC(=O)C1Cc2cc3c(cc2C1=O)CC(C(=O)OCC)C3=O (stereo not given) | 5.89 µM
O=C(Nc1nc2ccccc2n1CCN1CCOCC1)c1cn(-c2ccccc2)nc1-c1ccccc1 | > 10 µM (inactive)
O=C(CCc1ccccc1)NCCCN1CCOCC1 | > 10 µM (inactive)
CC1(C)Oc2ccccc2OC1(O)c1ccc2ccccc2n1 (stereo not given) | > 10 µM (inactive)
COc1ccc(N(C)C(=S)Nc2ccc3nc(C)c(C)nc3c2)cc1 | > 10 µM (inactive)
COc1ccc(/C=C(\C#N)C(=O)N2CCOCC2)cc1Br | 8.72 µM
O=C1/C(=C/c2cccnc2)CCC/C1=C\c1cccnc1 | 7.04 µM
CC(C)(C)C(=O)/C(=C/c1cccc([N+](=O)[O-])c1)n1cncn1 | 3.73 µM
Fc1cccc2sc(Nc3nnc(-c4ccco4)o3)nc12 | 0.24 µM
O=C(CCC1CCCC1)c1c(O)c2ccccc2oc1=O | > 10 µM (inactive)
Cc1ccc(/C(O)=C2\C(=O)C(=O)N(c3cc(C)on3)C2c2cccc(Cl)c2)cc1 (stereo not given) | 9.72 µM
COc1cccc(C2CC3C(=O)C=CC2N3Cc2ccccc2)c1 (stereo not given) | 6.1 µM
O=Cc1cc2ccccc2nc1SCc1ccc(Cl)cc1 | 8.27 µM
COc1ccc(-c2cc(C(F)(F)F)nc(S(C)(=O)=O)n2)cc1 | 6.1 µM
C=C(C(=O)c1ccccc1)C(C)CC(=O)c1ccccc1 (stereo not given) | 6.42 µM
N#CSCC(=O)N1c2ccccc2CCc2ccccc21 | 8.69 µM
COC(=O)CC1=NN(c2ccccc2)C(=O)/C1=C\c1ccc(OC)cc1 | > 10 µM (inactive)
CC1CCCN(c2nc3ccccc3nc2C(C#N)C(=O)OC2CCCCC2)C1 (stereo not given) | > 10 µM (inactive)
CCOC(=O)COc1ccccc1/C=C\[N+](=O)[O-] | 1.79 µM
O=Cc1ccccc1OS(=O)(=O)c1ccccc1 | 9.56 µM
CC(c1ccco1)N(C(=O)c1ccccc1NS(=O)(=O)c1cc([N+](=O)[O-])ccc1Cl)c1ccccn1 (stereo not given) | 9.17 µM

SMILES | EC50
CCCCn1c(NS(=O)(=O)c2ccc(C)cc2)c(C(=O)OCC)c2nc3ccccc3nc21 | > 10 µM (inactive)
CC1(C)CC(=O)C2=C(C1)OC1=C(C(=O)CC(C)(C)C1)C2c1ccc(O)cc1O | > 10 µM (inactive)
O=C(/C(=C/c1ccccc1)n1cncn1)c1ccc(Cl)cc1Cl | 1.07 µM
C/C=C/Cn1c(N2CCCCCC2)nc2c1c(=O)[nH]c(=O)n2C | > 10 µM (inactive)
COC(=O)C1=C(C(=O)OC)C(c2cc(Br)ccc2O)c2sc(=O)[nH]c2S1 (stereo not given) | 4.75 µM
O=C1c2ccccc2NC(c2ccc(Cl)cc2Cl)N1O (stereo not given) | 6.33 µM
CCCCCC(=O)N1CCN(CCN=CC2=C(O)CC(c3ccc(OC)c(OC)c3)CC2=O)CC1 (stereo not given) | > 10 µM (inactive)
COC(=O)CSc1ncccc1-c1nc2ccccc2[nH]1 | > 10 µM (inactive)
Cc1c(NC(=O)C(=O)/C=C(/O)c2ccccc2)c(=O)n(-c2ccccc2)n1C | 4.95 µM
CCCC(=Nc1ccccc1)C1=C(O)C(C(=O)OC)C(C)(C)CC1=O (stereo not given) | 5.99 µM
O=C1/C(=C\c2cccnc2)CN(Cc2ccccc2)C/C1=C\c1cccnc1 | 9.63 µM
COC(=O)c1sc(S(=O)(=O)Nc2ccc(Br)cc2)c(C(=O)OC)c1C | > 10 µM (inactive)
CCOC(=O)/C(=C\c1cn(C)c2ccccc12)[N+](=O)[O-] | 3.11 µM
CC1C/C(=C\c2cccnc2)C(=O)/C(=C/c2cccnc2)C1 (stereo not given) | 4.26 µM
CS(=O)(=O)Oc1ccc(Br)cc1/C=C1/N=C(c2ccco2)OC1=O | > 10 µM (inactive)
C=C(CC)C(=O)c1ccc(OCC(=O)O)c(Cl)c1Cl | 7.07 µM
CCC1C/C(=C\c2cccnc2)C(=O)/C(=C/c2cccnc2)C1 (stereo not given) | 3.17 µM
Cc1cccc(OC(=O)n2c(=S)oc3cc(Cl)ccc32)c1 | 5.42 µM
COCCCNC(CC(=O)Nc1ccc(OC)cc1OC)C(=O)O (stereo not given) | > 10 µM (inactive)
CC1=NN(Cc2ccccc2)C(=O)C1C(c1ccccc1)C(C#N)C#N (stereo not given) | > 10 µM (inactive)
COc1ccc(C2CC23N=C(c2ccccc2)OC3=O)cc1 (stereo not given) | > 10 µM (inactive)
Cc1cccc(NC(=O)c2c(O)c3cccc4c3n(c2=O)CCC4)n1 | 6.87 µM
COc1ccc(C(=O)C(CN2CCOCC2)c2ccccc2)cc1F (stereo not given) | 4.62 µM
Cn1c(=O)c(=O)n(C)c2cc(S(=O)(=O)N3CCN(Cc4ccccc4)CC3)ccc21 | > 10 µM (inactive)
CCOC(=O)c1c(C)oc2c1c(C(c1cccnc1)N1CCOCC1)c(O)c1ccccc12 (stereo not given) | > 10 µM (inactive)
CC(C)CN=C(NS(=O)(=O)c1ccccc1)C(Cl)(Cl)Cl | 3.99 µM
Cc1cc(NS(=O)(=O)c2ccc(CC(C)C)cc2)no1 | 6.25 µM

SMILES | EC50
COc1ccc(/C=C(/C(=O)c2ccc(Cl)cc2Cl)n2cncn2)cc1 | 8.48 µM
Cc1cc(C2C(C#N)=C(N)Oc3n[nH]c(C)c32)c(C)s1 (stereo not given) | > 10 µM (inactive)
Cc1cc(C)c(S(=O)(=O)c2ccccc2)c(OC(=O)c2cc(F)c(F)cc2Cl)n1 | 7.24 µM
CCCCC(CC)Cn1c2nc3ccccc3nc2c2c(=N)oc(C)nc21 (stereo not given) | > 10 µM (inactive)
O=C(Oc1ccc([N+](=O)[O-])cc1)c1ccc2ccccc2n1 | > 10 µM (inactive)
O=c1c2c3c(sc2ncn1/N=C/c1ccc([N+](=O)[O-])o1)CCCC3 | > 10 µM (inactive)
Oc1ccc(NCc2ccccc2OCc2ccccc2F)cc1 | > 10 µM (inactive)
CCCCn1c(=O)c2c(O)cc(=O)oc2c2ccccc21 | 5.94 µM
COCCCNc1c2c3c(cccc3[nH]c1=O)C(=O)c1ccccc1-2 | 7.85 µM
CCOC(=O)/C(=C/c1ccc(OC(=O)c2ccccc2)cc1)C(C)=O | 4.96 µM
O=C1C(Cl)=C(Nc2ccccc2O)C(=O)N1CCc1ccccc1 | > 10 µM (inactive)
COC(=O)c1sc2ncn(-n3c(C)ccc3C)c(=O)c2c1C | > 10 µM (inactive)
O=C(/C=C/c1ccccc1)C1C(=O)c2ccccc2C1=O | > 10 µM (inactive)
CCOC(=O)c1c(NC(=O)C2C3C=CC(C3)C2C(=O)O)sc2c1CCC(CC)C2 (stereo not given) | > 10 µM (inactive)
COc1ccc(CN2CCN(C(=O)COc3cccc(C)c3)CC2)c(OC)c1 | > 10 µM (inactive)
O=S1(=O)C=C(Sc2nc3ccccc3s2)c2ccccc21 | > 10 µM (inactive)
CCCCCn1c(=O)c(C(=O)NCc2ccccn2)c(O)c2ccccc21 | > 10 µM (inactive)
CC(=O)C(C(C)=O)c1c(Cl)c(O)c(O)c2c(C(=O)c3ccccc3)coc12 | > 10 µM (inactive)
COc1ccc(C(=O)On2c(-c3ccc(Br)cc3)nc3ccccc3c2=O)cc1 | 3.02 µM
CCCCOC(=O)CSc1nc2c(c(=O)[nH]c(=O)n2C)n1C/C=C(\C)Cl | > 10 µM (inactive)
Cc1cc(C)nc(SCc2cc(=O)c(OC(=O)c3ccc(Br)o3)co2)n1 | 3.26 µM
Cn1c(SCC(=O)N2CCCc3ccccc32)nnc1-c1c[nH]c2ccccc12 | > 10 µM (inactive)
COc1ccc(NC(=O)/C(Cl)=C(/Cl)S(=O)Cc2ccc(C)cc2)cn1 (stereo not given) | > 10 µM (inactive)
Cc1cccc(N2C(=O)/C(=C\c3ccc(OC(F)F)cc3)c3ccccc3C2=O)c1 | > 10 µM (inactive)
